In series [1] the target is Proteinase-activated receptor 2 (Homo sapiens) (UniProt P55085). As to the kind of experiment: (§1) Antagonist activity at PAR2 in human EAhy926 cells assessed as inhibition of SLIGKV-NH2-induced intracellular calcium mobilization preincubated for 15 mins followed by SLIGKV-NH2 addition by Fluo-4-AM dye based fluorescence assay. The class given is functional, cell-based. The method in brief: (§2)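 Confluent adherent cells (~48 h growth in 96-well plates) loaded with Fluo-4/AM calcium dye; antagonist added before PAR2 agonist SLIGKV-NH2 at 5 μM. IC50 from four-variable nonlinear regression of concentration–response data, N = 3 on one plate, SEM error bars.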
Background: Calcium flux is commonly read through the fluorescence of an indicator in the cells.

The target is the same in series [2]. The series can be described thus: (§3) Antagonist activity at PAR2 in human MDA-MB-231 cells assessed as inhibition of SLIGKV-NH2-induced intracellular calcium mobilization preincubated for 15 mins followed by SLIGKV-NH2 addition by Fluo-4-AM dye based fluorescence assay. Format: functional, cell-based. An outline of the steps:
as §2

For series [3], the target named is T1, Proteinase-activated receptor 1 (Homo sapiens) (UniProt P25116).
T1 sequence (whole entry): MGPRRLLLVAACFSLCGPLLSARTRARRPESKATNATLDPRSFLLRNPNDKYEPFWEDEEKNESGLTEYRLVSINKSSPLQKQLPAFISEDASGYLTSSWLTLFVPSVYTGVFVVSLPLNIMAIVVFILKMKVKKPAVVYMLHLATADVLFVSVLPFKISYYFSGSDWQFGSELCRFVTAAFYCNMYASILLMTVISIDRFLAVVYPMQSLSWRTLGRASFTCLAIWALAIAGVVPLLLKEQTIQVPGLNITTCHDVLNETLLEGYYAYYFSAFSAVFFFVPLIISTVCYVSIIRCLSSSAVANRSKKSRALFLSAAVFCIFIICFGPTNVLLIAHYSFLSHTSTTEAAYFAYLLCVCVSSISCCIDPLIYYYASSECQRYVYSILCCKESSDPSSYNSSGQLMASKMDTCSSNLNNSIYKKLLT
The series can be described thus: (§4) Antagonist activity at PAR1 in human EAhy926 cells assessed as inhibition of TFLLRN-NH2-induced intracellular calcium mobilization preincubated for 15 mins followed by TFLLRN-NH2 addition by Fluo-4-AM dye based fluorescence assay. Format: functional, cell-based. An outline of the steps:
(§5)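 Adherent cells grown in 96-well plates to confluence (~48 h), loaded with Fluo-4/AM; antagonist added, then PAR1 agonist TFLLRN-NH2 at 5 μM. Concentration–response curves from N = 3 on a single plate, fitted by four-variable nonlinear regression to give IC50; errors as SEM.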

The next series is filed under the species Homo sapiens. The series can be described thus: (§6) Antagonist activity at PAR1/PAR2 in human EAhy926 cells assessed as inhibition of SFLLRN-NH2-induced intracellular calcium mobilization preincubated for 15 mins followed by SFLLRN-NH2 addition by Fluo-4-AM dye based fluorescence assay. The class given is cell-based. The method in brief:
(§7)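 Cells cultured to confluence over ~48 h in 96-well plates, Fluo-4/AM loaded; antagonist added, then PAR1/2 agonist SFLLRN-NH2 at 3.16 μM. Curves from triplicate wells on a single plate fitted by four-variable nonlinear regression for IC50; SEM reported.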

Series [4] has as its target T2, Proteinase-activated receptor 1 (Homo sapiens, UniProt P25116).
T2 sequence (P25116 whole entry): T1 sequence (whole entry)
The description is as §4. Format: functional, cell-based. The method in brief:
as §5

Series [5] has as its target T2, Proteinase-activated receptor 1. The series can be described thus: (§8) Antagonist activity at PAR1 in human MDA-MB-231 cells assessed as inhibition of TFLLRN-NH2-induced intracellular calcium mobilization preincubated for 15 mins followed by TFLLRN-NH2 addition by Fluo-4-AM dye based fluorescence assay. The class given is functional, cell-based. The method in brief:
as §5

The nature of series [6]: as §6. The conditions noted are these: EA.hy 926. Format: cell-based. An outline of the steps:
as §7

Series [7] has as its target T1, Proteinase-activated receptor 1 (Homo sapiens). The series can be described thus: (§9) Antagonist activity at PAR1 in human EAhy926 cells assessed as inhibition of thrombin-induced intracellular calcium mobilization preincubated for 15 mins followed by thrombin addition by Fluo-4-AM dye based fluorescence assay. Format: functional, cell-based. An outline of the steps:
(§10)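 Fluo-4/AM-loaded confluent EA.hy926 monolayers; antagonist added before 1 nM thrombin as activating protease; calcium mobilization curves fitted for IC50.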

Series [8] deals with T3, Proteinase-activated receptor 2 (Homo sapiens, UniProt P55085).
T3 sequence (P55085 whole entry): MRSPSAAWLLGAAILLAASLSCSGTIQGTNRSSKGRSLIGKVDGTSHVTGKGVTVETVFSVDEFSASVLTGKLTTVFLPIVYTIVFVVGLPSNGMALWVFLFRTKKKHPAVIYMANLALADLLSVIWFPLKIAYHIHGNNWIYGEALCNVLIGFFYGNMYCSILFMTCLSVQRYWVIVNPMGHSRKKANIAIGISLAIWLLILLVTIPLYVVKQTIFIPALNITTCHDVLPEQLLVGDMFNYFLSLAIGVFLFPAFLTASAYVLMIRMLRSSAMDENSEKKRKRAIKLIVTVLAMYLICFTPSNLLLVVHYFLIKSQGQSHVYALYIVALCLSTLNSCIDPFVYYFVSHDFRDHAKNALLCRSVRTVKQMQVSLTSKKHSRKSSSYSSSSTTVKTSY
The series is described as §1. Format: functional, cell-based. An outline of the steps:
as §2

For series [9], the target named is T1, Proteinase-activated receptor 1 (Homo sapiens). Described as §8. The class given is functional, cell-based. An outline of the steps:
as §5

A further series concerns MDA-MB-231. As to the kind of experiment: (§11) Antagonist activity at PAR1/PAR2 in human MDA-MB-231 cells assessed as inhibition of SFLLRN-NH2-induced intracellular calcium mobilization preincubated for 15 mins followed by SFLLRN-NH2 addition by Fluo-4-AM dye based fluorescence assay. Format: cell-based. The method in brief:
as §7

For series [10], the target named is T3, Proteinase-activated receptor 2. Described as §3. The class given is functional, cell-based. The method in brief: as §2
Series [11] in a line: Half life in mouse plasma at 10 uM by LC-MS/MS analysis. Format: ADME, cell-free.
Series [12] in a line: as §11. The class given is cell-based. The method in brief:
as §7

The target in series [13] is T2, Proteinase-activated receptor 1. Described as §9. Format: functional, cell-based. An outline of the steps:
as §10

Series [14] concerns the target Proteinase-activated receptor 2 (Homo sapiens) (UniProt P55085). The series can be described thus: (§12) Antagonist activity at PAR2 in human EAhy926 cells assessed as inhibition of trypsin-induced intracellular calcium mobilization preincubated for 15 mins followed by trypsin addition by Fluo-4-AM dye based fluorescence assay. Format: functional, cell-based. The method in brief:
(§13)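 Fluo-4/AM-loaded confluent cells; antagonist added before 5 nM trypsin as PAR2-activating protease; calcium mobilization concentration–response fitted for IC50.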

Series [15] has as its target T3, Proteinase-activated receptor 2. The series is described as §12. Format: functional, cell-based. The method in brief: as §13

The source made the active and inactive calls.

For `CC1(C)CN(C(=O)[C@H]2CC[C@H](C(=O)O)CC2)CCN1C(=O)c1cn2nc(-c3ccc(F)cc3)cc(-c3ccc(F)cc3)c2n1`, the inhibition result in series [1] and in series [2] was “Active” in each case.

Turning to `CC1(C)CN(C(=O)[C@H]2CC[C@H](C(=O)NCCOCCOCCOCCOCCOCCOCCOCCOCCn3cc(CCC(=O)NCC[C@H](NC(=O)[C@H](Cc4ccc(F)c(F)c4)NC(=O)Nc4ccc5c(CN6CCCC6)nn(Cc6c(Cl)cccc6Cl)c5c4)C(=O)NCc4ccccc4)nn3)CC2)CCN1C(=O)c1cn2nc(-c3ccc(F)cc3)cc(-c3ccc(F)cc3)c2n1`, the inhibition entry (in [1]; in [3]; in the series listed under Homo sapiens) was “Active” throughout.

As usually defined, the IC50 is the concentration needed to halve the response being measured. Turning to `NCCOCCOCCOCCOCCOCCOCCOCCOCCn1cc(CCC(=O)NCC[C@H](NC(=O)[C@H](Cc2ccc(F)c(F)c2)NC(=O)Nc2ccc3c(CN4CCCC4)nn(Cc4c(Cl)cccc4Cl)c3c2)C(=O)NCc2ccccc2)nn1`, the IC50 in [4] came out at 0.097 µM; in series [5], 0.01 µM; in [6], 0.074 µM. Besides, in [7], the inhibition result was “Active”.

With `CC(C)c1cc(-c2ccc(F)cc2)nn2cc(C(=O)N3CCN(C(=O)CCC(=O)NCCCCCC(=O)NCCOCCOCCOCCOCCOCCOCCOCCOCCOCCOCCOCCOCCOCCOCCOCCOCCOCCOCCOCCOCCOCCOCCOCCN=[N+]=[N-])CC3(C)C)nc12`, the inhibition result in series [1] and in series [2] was “inactive” throughout.

Consider `NCC[C@H](NC(=O)[C@H](Cc1ccc(F)c(F)c1)NC(=O)Nc1ccc2c(CN3CCCC3)nn(Cc3c(Cl)cccc3Cl)c2c1)C(=O)NCc1ccccc1` [RWJ-58259], for which the IC50 in [5] was found to be 0.005 µM.

Turning to `CC(C)c1cc(-c2ccc(F)cc2)nn2cc(C(=O)N3CCN(C(=O)CCC(=O)NCCOCCOCCOCCOCCOCCOCCn4cc(CCC(=O)NCC[C@H](NC(=O)[C@H](Cc5ccc(F)c(F)c5)NC(=O)Nc5ccc6c(CN7CCCC7)nn(Cc7c(Cl)cccc7Cl)c6c5)C(=O)NCc5ccccc5)nn4)CC3(C)C)nc12`, the 50% inhibitory concentration (IC50) in series [8] was over 50 µM; in [4], 0.03 µM; in [6], 3 µM.

Regarding `CC(C)c1cc(-c2ccc(F)cc2)nn2cc(C(=O)N3CCN(C(=O)CCC(=O)NCCOCCOCCOCCOCCOCCOCCOCCOCCOCCOCCn4cc(CCC(=O)NCC[C@H](NC(=O)[C@H](Cc5ccc(F)c(F)c5)NC(=O)Nc5ccc6c(CN7CCCC7)nn(Cc7c(Cl)cccc7Cl)c6c5)C(=O)NCc5ccccc5)nn4)CC3(C)C)nc12`, the IC50 was over 50 µM in series [8], 0.04 µM in [4] and over 50 µM in series [6].

`CC1(C)CN(C(=O)[C@H]2CC[C@H](C(=O)NCCOCCOCCOCCOCCOCCOCCn3cc(CCC(=O)NCC[C@H](NC(=O)[C@H](Cc4ccc(F)c(F)c4)NC(=O)Nc4ccc5c(CN6CCCC6)nn(Cc6c(Cl)cccc6Cl)c5c4)C(=O)NCc4ccccc4)nn3)CC2)CCN1C(=O)c1cn2nc(-c3ccc(F)cc3)cc(-c3ccc(F)cc3)c2n1`: the inhibition result (in series [1]; in [3]; in the series filed under Homo sapiens) was “Active” each time.

Regarding `CC1(C)CN(C(=O)[C@H]2CC[C@H](C(=O)NCCOCCOCCOCCOCCOCCOCCOCCOCCOCCOCCn3cc(CCC(=O)NCC[C@H](NC(=O)[C@H](Cc4ccc(F)c(F)c4)NC(=O)Nc4ccc5c(CN6CCCC6)nn(Cc6c(Cl)cccc6Cl)c5c4)C(=O)NCc4ccccc4)nn3)CC2)CCN1C(=O)c1cn2nc(-c3ccc(F)cc3)cc(-c3ccc(F)cc3)c2n1`, the inhibition result (in [1]; in [3]; in the series filed under Homo sapiens) was “Active” in each case.

For `CC(C)c1cc(-c2ccc(F)cc2)nn2cc(C(=O)N3CCN(C(=O)CCC(=O)NCCCCC(=O)NCCOCCOCCOCCOCCOCCOCCOCCOCCOCCOCCOCCOCCOCCOCCOCCOCCOCCOCCOCCOCCOCCOCCOCCn4cc(CCC(=O)NCC[C@H](NC(=O)[C@H](Cc5ccc(F)c(F)c5)NC(=O)Nc5ccc6c(CN7CCCC7)nn(Cc7c(Cl)cccc7Cl)c6c5)C(=O)NCc5ccccc5)nn4)CC3(C)C)nc12`, the inhibition result (in series [1]; in [2]; in [3]; in [9]; in the series listed under Homo sapiens; in the series with MDA-MB-231) was “inactive” each time.

Usually half-life stands for the time needed for the level to fall by half in the phase considered. Higher therefore signals slow decline. Turning to `CC(C)c1cc(-c2ccc(F)cc2)nn2cc(C(=O)N3CCN(C(=O)CCC(=O)NCCOCCOCCOCCOCCOCCOCCOCCOCCOCCOCCOCCOCCOCCOCCOCCOCCOCCOCCOCCOCCOCCOCCOCCn4cc(CCC(=O)NCC[C@H](NC(=O)[C@H](Cc5ccc(F)c(F)c5)NC(=O)Nc5ccc6c(CN7CCCC7)nn(Cc7c(Cl)cccc7Cl)c6c5)C(=O)NCc5ccccc5)nn4)CC3(C)C)nc12`, the IC50 was 3.3 µM in series [8]; 3.5 µM in series [10]; 0.18 µM in series [4]; 0.14 µM in [5]; 0.15 µM in series [6]; 3.3 µM in [12]. For the same molecule, the IC50 in series [13] is 0.36 µM. The molecule also gave a half-life at 10 µM in series [11] of 5.6 h. Besides, the inhibition entry in series [14] was “inactive”.

For the molecule `COCc1cn(CCOCCOCCOCCOCCOCCOCCOCCOCCOCCOCCNC(=O)CCC(=O)N2CCN(C(=O)c3cn4nc(-c5ccc(F)cc5)cc(C(C)C)c4n3)C(C)(C)C2)nn1`, the IC50 came to 7 µM in [8] and 0.86 µM in [10]. Further, the inhibition result (in the series listed under Homo sapiens; in [14]) was “inactive” in each case.

Regarding `CC(C)c1cc(-c2ccc(F)cc2)nn2cc(C(=O)N3CCN(C(=O)CCC(=O)NCCOCCOCCOCCOCCOCCOCCOCCOCCn4cc(CCC(=O)NCC[C@H](NC(=O)[C@H](Cc5ccc(F)c(F)c5)NC(=O)Nc5ccc6c(CN7CCCC7)nn(Cc7c(Cl)cccc7Cl)c6c5)C(=O)NCc5ccccc5)nn4)CC3(C)C)nc12`, the IC50 in series [8] was over 50 µM; in series [4] it was 0.13 µM; in [6], 3 µM.

`CC(C)c1cc(-c2ccc(F)cc2)nn2cc(C(=O)N3CCN(C(=O)CCC(=O)O)CC3(C)C)nc12`: the IC50 in [8] was determined as 0.1 µM; in series [10], 0.48 µM; in [15], 0.002 µM.

These data come from ChEMBL document CHEMBL4308922, “Design and Evaluation of Heterobivalent PAR1-PAR2 Ligands as Antagonists of Calcium Mobilization” (ACS Med Chem Lett, 2019).
